We go through 3 molecules from publication PMC11951523 (Genome Biology, 2025).

Like-named read-outs stand apart in the source and are kept apart here.

Data set [1] addresses T1, SauCas9 (Staphylococcus aureus, UniProt J7RUA5).
T1 sequence (J7RUA5 1-1053): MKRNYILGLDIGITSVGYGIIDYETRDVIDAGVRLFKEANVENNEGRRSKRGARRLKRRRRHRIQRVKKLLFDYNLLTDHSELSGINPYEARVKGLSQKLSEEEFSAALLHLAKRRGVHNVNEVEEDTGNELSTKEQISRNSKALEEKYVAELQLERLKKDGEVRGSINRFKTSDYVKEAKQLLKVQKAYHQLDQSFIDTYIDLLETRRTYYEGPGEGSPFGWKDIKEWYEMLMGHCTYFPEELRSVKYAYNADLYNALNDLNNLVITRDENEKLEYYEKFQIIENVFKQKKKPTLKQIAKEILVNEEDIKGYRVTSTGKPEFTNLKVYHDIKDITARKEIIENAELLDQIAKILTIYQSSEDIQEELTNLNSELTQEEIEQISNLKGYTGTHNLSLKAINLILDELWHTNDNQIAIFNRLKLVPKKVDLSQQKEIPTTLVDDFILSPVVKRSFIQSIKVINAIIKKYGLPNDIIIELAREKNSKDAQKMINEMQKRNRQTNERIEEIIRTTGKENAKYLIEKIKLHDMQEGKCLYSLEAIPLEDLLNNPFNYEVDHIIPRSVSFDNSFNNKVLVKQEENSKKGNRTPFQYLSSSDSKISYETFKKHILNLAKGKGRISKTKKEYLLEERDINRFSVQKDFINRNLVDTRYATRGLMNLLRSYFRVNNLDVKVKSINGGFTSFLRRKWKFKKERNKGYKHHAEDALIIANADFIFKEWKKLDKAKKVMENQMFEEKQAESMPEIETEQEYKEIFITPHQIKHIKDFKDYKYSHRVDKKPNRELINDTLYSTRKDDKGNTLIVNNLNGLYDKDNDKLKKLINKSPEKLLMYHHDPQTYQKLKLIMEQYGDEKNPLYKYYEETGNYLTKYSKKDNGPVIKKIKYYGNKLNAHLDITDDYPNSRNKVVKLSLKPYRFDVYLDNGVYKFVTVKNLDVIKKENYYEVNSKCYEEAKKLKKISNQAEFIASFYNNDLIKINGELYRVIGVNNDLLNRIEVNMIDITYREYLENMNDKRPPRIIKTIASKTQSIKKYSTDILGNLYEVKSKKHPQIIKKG
Briefly: In vitro purified enzyme activity assay for SauCas9. The data set is classed as biochemical. The following applies: Sau Cas9.

Data set [2] deals with SpyCas9. As to conditions: read-out: IC50 in the in vitro DNA cleavage assay; cited from earlier work.
The target in data set [3] is T2, SpyCas9 (Streptococcus pyogenes serotype M1, UniProt Q99ZW2). Briefly: biochemical. The following applies: Spy Cas9.
For data set [4] the following is noted: in humans; cited from earlier work.
Another data set concerns LbaCas12a. Briefly: LbaCas12a activity assay. The data set is classed as biochemical, Lachnospiraceae bacterium. As to conditions: for effect on the activity of LbaCas12a: complete inhibition refers to 50 μM or above.
The target in data set [5] is T2, SpyCas9. In kind it is cell-based. The following applies: read-out: IC50, cell-based assay; Spy Cas9; TIDE analysis, editing efficiency for COSMC or EMX1 loci in HEK293FT cells. An outline of the steps: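 HEK293FT cells, ~2 × 10^5 per well, were seeded 1 day before transfection (Lipofectamine 3000) with 1 μg PX459-SpyCas9-sgCOSMC, -sgEMX1 or -sgControl. Test compound was added 0 or 6 h post-transfection, and cells were kept 24 h at 37 °C, then selected with 2.5 μg/ml puromycin for 36–48 h. Target loci were PCR-amplified, Sanger-sequenced and scored by TIDE.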

The target of data set [6] is T1, SauCas9. Briefly: SauCas9-mediated genome editing of COSMC in HEK293FT cells, TIDE analysis. In kind it is cell-based. As to conditions: read-out: IC50, cell-based assay; Sau Cas9; TIDE analysis, editing efficiency for COSMC in HEK293FT cells. The procedure, abridged:
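HEK293FT wt cells were co-transfected (Lipofectamine 3000) with 1 μg miniCMV-SaCas9 and 1 μg pGL3 carrying sgCOSMC-Sau or sgControl. Test compound was added right after transfection for 24 h, followed by 2.5 μg/ml puromycin selection. The COSMC locus was PCR-amplified (40 cycles), Sanger-sequenced, and editing efficiency was obtained by TIDE analysis.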

For data set [7], the system named is SpyCas9-mediated genome editing of PCSK9. Briefly: SpyCas9-mediated anti-PCSK9 mouse model by hydrodynamic injection. In kind it is in vivo, BALB/c mice. An outline of the steps:
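On days 1, 4 and 7, 90 μg PX459-SpyCas9-sgPCSK9 or -sgControl in 2 ml saline was injected hydrodynamically into the tail vein over 5–8 s. Orbital blood (~100 μl) was taken days 2, 5 and 8, and heparin plasma (20 μl) was assayed by PCSK9 ELISA.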

The target in data set [8] is T2, SpyCas9. Briefly: Two-plasmid-based bacterial survival assay. In kind it is cell-based. As to conditions: read-out: IC50, bacteria-based assay, Spy Cas9, bacterial survival assay using pCas and pTarget-sgSSEA plasmids, E. coli MG1655. The procedure, abridged: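 E. coli MG1655 competent cells carrying pCas (SpyCas9) electroporated with pTarget-sgSSEA, or the pT-sgControl plasmid as reference. Test compound added to the electroporated bacteria for 1.5 h at 32 °C, then plated on LB with kanamycin and spectinomycin and incubated overnight. Colonies counted and expressed as a percentage of the compound-treated sgControl strain at the same concentration (100%).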

Another data set concerns the target BE4 base editor (Streptococcus pyogenes, UniProt Q99ZW2, D10A). Briefly: BE4-mediated base editing of EMX1 in HEK293FT cells, EditR analysis. The following applies: read-out: IC50, cell-based assay; BE4 base editing efficiency for EMX1 loci, HEK293FT cells. In kind it is cell-based.
The next data set addresses FnoCas12a (Francisella tularensis subsp. novicida, UniProt A0Q7Q2). The data set is classed as biochemical.
Another data set deals with E. coli MG1655. Briefly: Toxicity to bacteria in the two-plasmid-based bacterial survival assay. The data set is classed as cell-based. The following applies: MG1655, bacterial survival assay. An outline of the steps: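 MG1655 pCas-competent cells were electroporated with pT-sgControl. Test compound was added to 700 μl LB immediately afterwards and incubated 1.5 h at 32 °C, then plated on LB agar with kanamycin and spectinomycin (100 μg/ml each). Colonies were counted after overnight incubation; biological replicates n = 3.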

Data set [9] concerns EcoRI or KpnI endonuclease. Briefly: EcoRI or KpnI endonuclease activity assay with 2.5 kb linear DNA. The data set is classed as biochemical.
Data set [10] addresses T2, SpyCas9. Briefly: GFP-disruption assay in HEK293FT cells. In kind it is cell-based. As to conditions: read-out: IC50, cell-based assay; Spy Cas9; GFP-disruption assay, PX459-SpyCas9 and pGL3-sgGFP plasmids, HEK293FT cells.
Data set [11] has as its target T2, SpyCas9. Briefly: Surface plasmon resonance assay. In kind it is binding. An outline of the steps: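 His-tagged SpyCas9, Ni–NTA purified and imidazole-eluted, amine-coupled to a CM5 chip at 100 μg/ml. Test compounds were diluted in 1× PBST to a series of concentrations and injected at 30 μl/min, with 120 s association and 120 s dissociation. Equilibrium KD was fitted from the response curves.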

Where [12] appears, read: read-out: IC50, in vitro purified enzyme assay, linear substrates (87 bp oligonucleotide).
[13] abbreviates: read-out: IC50, in vitro purified enzyme assay, supercoil (circular) plasmid substrate.

With `Cc1ccc(S(=O)(=O)N2CC[C@@H]3[C@H](CO)Nc4ccc(-c5ccccc5F)cc4[C@@H]32)cc1` [BRD0539], the IC50 on SauCas9 [1] (setting [12]) is 10 to 20 µM; on SauCas9 [1] (setting [13]), about 50 µM; in the data set with SpyCas9 [2], 22 µM.
`CN[C@H]1C(=O)N[C@@H]2Cc3ccc(cc3)Oc3cc4cc(c3O[C@@H]3O[C@H](C(=O)O)[C@@H](O)[C@H](O)[C@H]3NC(=O)CCCCCCCCC(C)C)Oc3ccc(cc3Cl)[C@@H](O)[C@@H]3NC(=O)[C@H](NC(=O)[C@@H]4NC(=O)[C@@H](NC2=O)c2cc(cc(O)c2Cl)Oc2cc1ccc2O)c1ccc(O)c(c1)-c1c(O[C@H]2O[C@H](CO)[C@@H](O)[C@H](O)[C@@H]2O)cc(O)cc1[C@@H](C(=O)NCCCN(C)C)NC3=O` [Dalbavancin]: the IC50 was about 5 µM at SpyCas9 [3] (read-out: IC50, in vitro purified enzyme assay, linear substrates (87 bp oligonucleotide or 2.5 kb linear DNA)); 10 to 20 µM at SpyCas9 [3] (read-out: IC50, in vitro purified enzyme assay, supercoil (circular) plasmid substrate pcDNA3.1/CT-GFP); about 25 µM on SauCas9 [1] (setting [12]); 12.5 to 25 µM on SauCas9 [1] (setting [13]); about 10 µM on SpyCas9 [5]; about 10 µM at SauCas9 [6]. The IC50 on SpyCas9 [8] was 12.5 to 25 µM; at SpyCas9 [8] (listed as dalbavancin), about 12.5 µM; at BE4 base editor it was 10 to 20 µM; at SpyCas9 [10], about 10 µM. In [4], the “elimination half-time (t1/2 value)” value is on record as ~ 1 week. In addition, the “site of metabolism / elimination” value in [4] is recorded as “largely eliminated in the kidney”. Moreover, the “effect on the activity of LbaCas12a” value with LbaCas12a was “inactive to or weakly inhibited”. Besides, the “effect on the basal level of PCSK9 in vehicle-treated (sgControl) mice” value in data set [7] (160 mg/kg) was “did not interfere”. In addition, the “preventive effect on loss of plasma PCSK9” value in data set [7] (high doses of 80 or 160 mg/kg, 2nd or 3rd treatment cycle) was “strong preventive effects”. Also, the “effect on the activity of FnoCas12a” value on FnoCas12a is “inactive to or weakly inhibited”. In the data set with E. coli MG1655, the “toxicity to E. coli” value is listed as “did not appear to be much toxic”. In data set [9], the “selectivity for Cas9 over other endonucleases EcoRI and KpnI” value is “more than 10 folds”.
As to `CCCCC(CC)COC(=O)CC(C(=O)OCC(CC)CCCC)S(=O)(=O)O` (stereo not shown) [Docusate], the IC50 on SpyCas9 [3] (IC50, in vitro purified enzyme assay, linear substrates (87 bp oligonucleotide or 2.5 kb linear DNA)) lay within 20 to 50 µM; at SpyCas9 [3] (IC50, in vitro purified enzyme assay, supercoil (circular) plasmid substrate pcDNA3.1/CT-GFP) it was 10 to 20 µM; against SauCas9 [1] (IC50, in vitro purified enzyme assay, linear substrates (87 bp oligonucleotide)), 12.5 to 25 µM; at SauCas9 [1] (IC50, in vitro purified enzyme assay, supercoil (circular) plasmid substrate) it was 25 to 50 µM. In addition, the dissociation constant (Kd) at SpyCas9 [11] lay within 12.8 to 56.4 µM. Also, in the data set with LbaCas12a, the “selectivity of inhibition between SpyCas9 (Type II-A) and LbaCas12a (Type V)” value is “less than 5 folds”. Besides, the “effect on the activity of LbaCas12a” value with LbaCas12a is recorded as “completely inhibit”. Besides, the “effect on the activity of FnoCas12a” value at FnoCas12a is “completely inhibit”. Besides, the “selectivity of inhibition between SpyCas9 (Type II-A) and FnoCas12a (Type V)” value at FnoCas12a was “less than 5 folds”. Moreover, the “selectivity for Cas9 over other endonucleases EcoRI and KpnI” value in data set [9] is reported as ~ 5 folds.

What is called IC50 is the concentration at which inhibition is half-maximal. The term Kd denotes the free concentration of one partner at which half of the binding sites on the other are occupied at equilibrium, for simple one-to-one binding. High values mean a looser complex, low ones a tighter complex.
